Laboratory results as given in ChEMBL document CHEMBL2390862, “Enmein-type diterpenoid analogs from natural kaurene-type oridonin: Synthesis and their antitumor biological evaluation” (Eur J Med Chem, 2013).

Legend:
Type in all cases: functional, cell-based
[1] = Cytotoxicity against human CaEs17 cells after 72 hrs by MTT assay; settings: CaEs17, 72 h
Procedure, shortened: (§1)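 K562, CaEs-17, Bel-7402 and MGC-803 cells in log phase seeded at 5 × 10⁴ cells/mL, incubated with or without test compounds at 37 °C, 5% CO₂; after 72 h MTT (5 mg/mL stock) added for 4 h, formazan dissolved in DMSO, OD read at 490 nm. Negative reference 0.1% DMSO, Taxol positive control. IC50 as mean ± S.D. of three independent experiments.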

Bel-7402 = assay: Cytotoxicity against human Bel7402 cells after 72 hrs by MTT assay; settings: Bel-7402, 72 h; procedure, shortened: as §1
MGC-803 = assay: Cytotoxicity against human MGC803 cells after 72 hrs by MTT assay; settings: MGC-803, 72 h; procedure, shortened: as §1
K562 = assay: Cytotoxicity against human K562 cells after 72 hrs by MTT assay; settings: K562, 72 h; procedure, shortened: as §1

Row | Compound | IC50 [1] | IC50 (Bel-7402) | IC50 (MGC-803) | IC50 (K562)
1 | C=C1C(=O)[C@@]23C(=O)O[C@H]4CCC(C)(C)[C@H]5[C@H](O)OC[C@@]45[C@@H]2CC[C@@H]1[C@H]3OC(=O)c1cc(F)c(F)c(F)c1F | 1890 nM | 890 nM | 1240 nM | 1040 nM
2 | C=C1C(=O)[C@@]23C(=O)O[C@H]4CCC(C)(C)[C@H]5[C@H](O)OC[C@@]45[C@@H]2CC[C@@H]1[C@H]3OC(=O)c1ccc(C(F)(F)F)cc1 | 760 nM | 1270 nM | 960 nM | 370 nM
3 | C=C1C(=O)[C@@]23C(=O)O[C@H]4CCC(C)(C)[C@H]5[C@H](O)OC[C@@]45[C@@H]2CC[C@@H]1[C@H]3OC(=O)c1ccccc1 | 540 nM | 1420 nM | 930 nM | 210 nM
4 | C=C1C(=O)[C@@]23C(=O)O[C@H]4CCC(C)(C)[C@H]5[C@H](O)OC[C@@]45[C@@H]2CC[C@@H]1[C@H]3OC(=O)CC | 1210 nM | 1530 nM | 1560 nM | 1020 nM
5 | C=C1C(=O)[C@@]23C(=O)O[C@H]4CCC(C)(C)[C@H]5[C@H](O)OC[C@@]45[C@@H]2CC[C@@H]1[C@H]3OC(=O)c1ccccc1Cl | 600 nM | 850 nM | 800 nM | 220 nM
6 | C=C1C(=O)[C@@]23C(=O)O[C@H]4CCC(C)(C)[C@H]5[C@H](O)OC[C@@]45[C@@H]2CC[C@@H]1[C@H]3OC(=O)c1ccc([N+](=O)[O-])cc1 | 580 nM | 1010 nM | 640 nM | 260 nM
